Experimental findings from ChEMBL document CHEMBL3124806, “Imidazopyridine-fused [1,3]-diazepinones: synthesis and antiproliferative activity” (Eur J Med Chem, 2014) are described below.

Common to all, as to assay type: functional
One assay deals with ACHN. The assay is described as follows: Cytotoxicity against human ACHN cells after 48 hrs by SRB assay. Put shortly: (§1)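 NCI-60 five-dose testing, 100 to 0.01 µM, under a 48 h continuous-exposure protocol. Growth estimated by SRB protein assay, read spectrophotometrically against untreated controls; IC50 derived from the dose-response.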
Another assay deals with MDA-MB-435. Description: Cell cycle arrest in human MDA-MB-435 cells assessed as accumulation at S phase at 5 uM after 48 hrs by propidium iodide staining-based FACS analysis (reference value: 22.8%). (A flow cytometer gives signals particle by particle.)
The subject of the next assay is MCF7. The assay is described as follows: Cytotoxicity against human MCF7 cells after 48 hrs by SRB assay. The settings on record: MCF7, 48 h. Put shortly:
as §1

[1] abbreviates: read-out: LC50 (the source's name).

One may read the GI50 as the concentration that inhibits growth by half. The low end stands for greater sensitivity of the cells, the high end for lower sensitivity of the cells. By TGI is commonly meant the concentration giving total growth inhibition. Higher therefore signals less potent growth arrest. Turning to `C[C@@H]1NC(c2ccc(Br)cc2)=Nc2nc3ccccn3c2C1=O`, the GI50 in the assay with ACHN worked out at 6.75 µM; with MCF7, 2.99 µM. The TGI in the assay with ACHN and in the assay with MCF7 was greater than 100 µM in each case. For the same compound, the CC50 in the assay with ACHN (setting [1]) and in the assay on MCF7 (setting [1]) was greater than 100 µM each time. Also, in the assay on MDA-MB-435, the Activity is listed as 30.8%.
